Values after ≈ are worked out from the molar mass of the structure shown. Active and inactive are the calls of the source. The rule behind the calls is not given here.
Experiments:
Aspergillus niger [1] = experiment: Antifungal activity against Aspergillus niger IMI17454 strain.; assay type: functional; details: Aspergillus niger; read-out: MIC
Aspergillus nidulans = experiment: Antifungal activity against Aspergillus nidulans CABI 0160037 strain; assay type: functional
Candida albicans = experiment: Antifungal activity against Candida albicans NCPF 3179 strain.; assay type: functional; details: Candida albicans; read-out: MIC
Escherichia coli = experiment: Antibacterial activity against Escherichia coli NCTC 9001 strain.; assay type: functional, organism-based
[2] = Antibacterial activity against Enterobacter cloacae NCTC 10005 strain; assay type: functional
Klebsiella aerogenes [3] = experiment: Antibacterial activity against Klebsiella aerogenes WRL CN 345 strain.; assay type: functional, WRL CN 375; details: Klebsiella aerogenes, WRL CN 375; read-out: MIC
Staphylococcus aureus [4] = experiment: Antibacterial activity against methicillin-resistant Staphylococcus aureus (MRSA) PHLS M1 strain.; assay type: functional
How it was run: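 Read-out is the minimum inhibitory concentration, reported in µM. Amoxycillin is tested alongside as the reference antibiotic.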

[5] = system: Mycolicibacterium fortuitum; experiment: Antibacterial activity against Mycobacterium fortuitum NCTC 10394 strain.; assay type: functional
Proteus vulgaris = experiment: Antibacterial activity against Proteus vulgaris NCTC 4175 strain.; assay type: functional
Staphylococcus aureus [6] = experiment: Antibacterial activity against Staphylococcus aureus NCTC 6571 strain.; assay type: functional
Enterococcus faecalis [7] = experiment: Antibacterial activity against Streptococcus faecalis NCTC 775 strain.; assay type: functional
Aspergillus niger [8] = experiment: Antifungal activity against Aspergillus niger IMI17454 strain; na = not active; assay type: functional
[9] = Antifungal activity against Candida albicans NCPF 3179 strain; na = not active; assay type: functional
Enterobacter cloacae = experiment: Antibacterial activity against Enterobacter cloacae NCTC 10005 strain.; assay type: functional, organism-based
Staphylococcus aureus [10] = experiment: Antibacterial activity against MRSA PHLS M1 strain; na = not active; assay type: functional, organism-based
Staphylococcus aureus [11] = experiment: Antibacterial activity against Staphylococcus aureus NCTC 6571 strain; na = not active; assay type: functional, organism-based
Enterococcus faecalis [12] = experiment: Antibacterial activity against Streptococcus faecalis NCTC 775 strain; na = not active; assay type: functional, organism-based
Klebsiella aerogenes [13] = experiment: Antibacterial activity against Klebsiella aerogenes WRL CN 345 strain; na = not active; assay type: functional, organism-based
[14] = system: Mycolicibacterium fortuitum; experiment: Antibacterial activity against Mycobacterium fortuitum NCTC 10394 strain; na = not active; assay type: functional, organism-based
[15] = Antibacterial activity against Proteus vulgaris NCTC 4175 strain; na = not active; assay type: functional

## CC(C)n1cc(NC(=O)c2cc(NC(=O)c3cc(NC=O)cn3C(C)C)cn2C(C)C)cc1C(=O)NCCCN(C)C
Aspergillus niger [1]
  MIC: 72 µM (≈ 41.8 µg/mL)
Aspergillus nidulans
  MIC: 72 µM (≈ 41.8 µg/mL)
Candida albicans
  MIC: 144 µM (≈ 83.6 µg/mL)
Escherichia coli
  MIC: inactive
[2]
  MIC: 36 µM (≈ 20.9 µg/mL)
Klebsiella aerogenes [3]
  MIC: 36 µM (≈ 20.9 µg/mL)
Staphylococcus aureus [4]
  MIC: 144 µM (≈ 83.6 µg/mL)
[5]
  MIC: 72 µM (≈ 41.8 µg/mL)
Proteus vulgaris
  MIC: 144 µM (≈ 83.6 µg/mL)
Staphylococcus aureus [6]
  MIC: 144 µM (≈ 83.6 µg/mL)
Enterococcus faecalis [7]
  MIC: 72 µM (≈ 41.8 µg/mL)

## CCn1cc(NC(=O)c2cc(NC(=O)c3cc(NC=O)cn3C)cn2C)nc1C(=O)NCCCN(C)C
Aspergillus niger [8]
  MIC: inactive
Aspergillus nidulans
  MIC: 160 µM (≈ 81.9 µg/mL)
[9]
  MIC: inactive
Escherichia coli
  MIC: inactive
Enterobacter cloacae
  MIC: inactive
Klebsiella aerogenes [3]
  MIC: 40 µM (≈ 20.5 µg/mL)
Staphylococcus aureus [10]
  MIC: inactive
[5]
  MIC: 160 µM (≈ 81.9 µg/mL)
Proteus vulgaris
  MIC: 160 µM (≈ 81.9 µg/mL)
Staphylococcus aureus [11]
  MIC: inactive
Enterococcus faecalis [12]
  MIC: inactive

## Cc1oc(CNC(=O)c2cc(NC(=O)c3cc(NC=O)cn3C)cn2C)nc1C(=O)NCCCN(C)C
Aspergillus niger [1]
  MIC: 160 µM (not active) (≈ 82 µg/mL)
Aspergillus nidulans
  MIC: 160 µM (not active) (≈ 82 µg/mL)
[9]
  MIC: inactive
Escherichia coli
  MIC: inactive
[2]
  MIC: 160 µM (not active) (≈ 82 µg/mL)
Klebsiella aerogenes [13]
  MIC: inactive
Staphylococcus aureus [4]
  MIC: 160 µM (not active) (≈ 82 µg/mL)
[14]
  MIC: inactive
[15]
  MIC: inactive
Staphylococcus aureus [11]
  MIC: inactive
Enterococcus faecalis [12]
  MIC: inactive

## CC(=O)Nc1cc(C(=O)Nc2cc(C(=O)Nc3cc(C(=O)NCCCN4CCCC4)n(C)c3)n(C)c2)n(C)c1
Aspergillus niger [1]
  MIC: 153 µM (≈ 82.1 µg/mL)
Aspergillus nidulans
  MIC: 153 µM (≈ 82.1 µg/mL)
[9]
  MIC: inactive
Escherichia coli
  MIC: inactive
[2]
  MIC: 153 µM (≈ 82.1 µg/mL)
Klebsiella aerogenes [3]
  MIC: 153 µM (≈ 82.1 µg/mL)
Staphylococcus aureus [10]
  MIC: inactive
[5]
  MIC: 76.9 µM (≈ 41.3 µg/mL)
[15]
  MIC: inactive
Staphylococcus aureus [11]
  MIC: inactive
Enterococcus faecalis [7]
  MIC: 153 µM (≈ 82.1 µg/mL)

## CC(=O)Nc1cc(C(=O)Nc2cc(C(=O)Nc3cc(C(=O)NCCCN(C)C)n(C)c3)n(C)c2)n(C)c1
Aspergillus niger [1]
  MIC: 160 µM (≈ 81.7 µg/mL)
Aspergillus nidulans
  MIC: 160 µM (≈ 81.7 µg/mL)
Candida albicans
  MIC: 160 µM (≈ 81.7 µg/mL)
Escherichia coli
  MIC: inactive
[2]
  MIC: 160 µM (≈ 81.7 µg/mL)
Klebsiella aerogenes [3]
  MIC: 80 µM (≈ 40.8 µg/mL)
Staphylococcus aureus [4]
  MIC: 40 µM (≈ 20.4 µg/mL)
[5]
  MIC: 160 µM (≈ 81.7 µg/mL)
Proteus vulgaris
  MIC: 160 µM (≈ 81.7 µg/mL)
Staphylococcus aureus [11]
  MIC: inactive
Enterococcus faecalis [7]
  MIC: 160 µM (≈ 81.7 µg/mL)

## CCC(C)n1ncn(-c2ccc(N3CCN(c4ccc(OC[C@H]5CO[C@](Cn6cncn6)(c6ccc(Cl)cc6Cl)O5)cc4)CC3)cc2)c1=O (stereo partly specified) [ITRACONAZOLE]
Aspergillus niger [1]
  MIC: 17.7 µM (≈ 12.5 µg/mL)
Aspergillus nidulans
  MIC: 35.4 µM (≈ 25 µg/mL)
[9]
  MIC: 35.4 µM (≈ 25 µg/mL)

## CC(C)CCn1cc(NC(=O)c2cc(NC(=O)c3cc([N+](=O)[O-])cn3C)cn2C)cc1C(=O)Nc1cc(C(=O)NCCCN(C)C)n(C)c1
Aspergillus niger [1]
  MIC: 15.8 µM (≈ 10.7 µg/mL)
Aspergillus nidulans
  MIC: 25.8 µM (≈ 17.5 µg/mL)
Candida albicans
  MIC: 15.8 µM (≈ 10.7 µg/mL)
Escherichia coli
  MIC: inactive
Enterobacter cloacae
  MIC: inactive
Klebsiella aerogenes [3]
  MIC: 15.8 µM (≈ 10.7 µg/mL)
Staphylococcus aureus [4]
  MIC: 126 µM (≈ 85.3 µg/mL)
[5]
  MIC: 15.8 µM (≈ 10.7 µg/mL)
Proteus vulgaris
  MIC: 126 µM (≈ 85.3 µg/mL)
Staphylococcus aureus [6]
  MIC: 31.6 µM (≈ 21.4 µg/mL)
Enterococcus faecalis [7]
  MIC: 15.8 µM (≈ 10.7 µg/mL)

## CN(C)CCCNC(=O)c1cc(NC(=O)c2cc(NC(=O)c3cc(NC(=O)/C=C/c4ccccc4)cn3C)cn2C)cn1C
Aspergillus niger [1]
  MIC: 140 µM (≈ 83.8 µg/mL)
Aspergillus nidulans
  MIC: 70.2 µM (≈ 42 µg/mL)
Candida albicans
  MIC: 35.1 µM (≈ 21 µg/mL)
Escherichia coli
  MIC: inactive
[2]
  MIC: 70.2 µM (≈ 42 µg/mL)
Klebsiella aerogenes [3]
  MIC: 70.2 µM (≈ 42 µg/mL)
Staphylococcus aureus [4]
  MIC: 140 µM (≈ 83.8 µg/mL)
[5]
  MIC: 140 µM (≈ 83.8 µg/mL)
Proteus vulgaris
  MIC: 70 µM (≈ 41.9 µg/mL)
Staphylococcus aureus [6]
  MIC: 8.8 µM (≈ 5.27 µg/mL)
Enterococcus faecalis [7]
  MIC: 8.8 µM (≈ 5.27 µg/mL)

## CN[C@@H]1[C@H](O[C@H]2[C@H](O[C@H]3[C@H](O)[C@@H](O)[C@H](N=C(N)N)[C@@H](O)[C@@H]3N=C(N)N)O[C@@H](C)[C@]2(O)C=O)O[C@@H](CO)[C@H](O)[C@H]1O [STREPTOMYCIN]
Staphylococcus aureus [6]
  MIC: 10.8 µM (≈ 6.28 µg/mL)

## Cc1sccc1C(=O)Nc1cc(C(=O)Nc2cc(C(=O)Nc3cc(C(=O)NCCCN(C)C)n(C)c3)n(C)c2)n(C)c1
Aspergillus niger [1]
  MIC: 141 µM (≈ 83.6 µg/mL)
Aspergillus nidulans
  MIC: 70.8 µM (≈ 42 µg/mL)
[9]
  MIC: inactive
Escherichia coli
  MIC: inactive
Enterobacter cloacae
  MIC: inactive
Klebsiella aerogenes [3]
  MIC: 70.8 µM (≈ 42 µg/mL)
Staphylococcus aureus [4]
  MIC: 141 µM (≈ 83.6 µg/mL)
[5]
  MIC: 35.4 µM (≈ 21 µg/mL)
[15]
  MIC: inactive
Staphylococcus aureus [11]
  MIC: inactive
Enterococcus faecalis [7]
  MIC: 141 µM (≈ 83.6 µg/mL)

## OC(Cn1cncn1)(Cn1cncn1)c1ccc(F)cc1F [FLUCONAZOLE]
Aspergillus niger [1]
  MIC: > 300 µM
Aspergillus nidulans
  MIC: 90.8 µM (≈ 27.8 µg/mL)
[9]
  MIC: 81.6 µM (≈ 25 µg/mL)

## CN(C)CCCNC(=O)c1cc(NC(=O)c2cc(NC(=O)c3cc(NC=O)cn3C)cn2CC2CC2)cn1C
Aspergillus niger [8]
  MIC: inactive
Aspergillus nidulans
  MIC: 153 µM (≈ 82.1 µg/mL)
Candida albicans
  MIC: 76.9 µM (≈ 41.3 µg/mL)
Escherichia coli
  MIC: inactive
[2]
  MIC: 76.9 µM (≈ 41.3 µg/mL)
Klebsiella aerogenes [3]
  MIC: 38.4 µM (≈ 20.6 µg/mL)
Staphylococcus aureus [4]
  MIC: 76.9 µM (≈ 41.3 µg/mL)
[5]
  MIC: 38.4 µM (≈ 20.6 µg/mL)
[15]
  MIC: inactive
Staphylococcus aureus [6]
  MIC: 153 µM (≈ 82.1 µg/mL)
Enterococcus faecalis [7]
  MIC: 76.9 µM (≈ 41.3 µg/mL)

Source: ChEMBL document CHEMBL1137088, “Distamycin analogues with enhanced lipophilicity: synthesis and antimicrobial activity” (2004)
